B1: tRNA (parent)
chain: GUUCCGUUGGCGUAAUGGUAACGCGUCUCCCUCCUAAGGAGAAGACUGCGGGUUCGAGUCCCGUACGGAACG

Variants of: B1
Assay: yeast fitness, log relative to wild type (ln ratio); higher = fitter; tRNA-Arg(CCU), competitive growth, 37 C, 1 M NaCl
How it was run: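 A combinatorial tRNA-Arg(CCU) variant library was carried on a HIS3 centromeric plasmid in BY4742 lacking the chromosomal gene, from two independent transformations. Pools grew 4 generations in SC-HIS at 30 °C, then ~6.5 generations (~26.5 h) in SC-HIS 1M NaCl at 37 °C, with three outputs per input. Variants were counted by 125 bp paired-end Illumina sequencing. Fitness is ln of each genotype's generations (OD-scaled log2 output/input frequency, inverse-variance weighted across replicates) over the wild-type's.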

| Variant | yeast fitness (ln) |
| --- | --- |
| GGUCCGUUGGCGUAAUGGUAACGCGUCUCCCUCCUAAGGAGACGAUUGCGGGUUCGAGUCCCGUAUGGAUUG | -0.214 |
| AUUCCUUUGGCGUAAUGGUAACGCGUUUCCCUCCUAAGGAGACGACUGCGGGUUCGAGUCCCGUACGGGUCG | -0.481 |
| AGUCCGUUGGCGUAAUGGUAACGCGUCUCCCUCCUAAGGAGAAGACUGCGGGUUCGAGUCCCGUAUGGAAUG | -0.201 |
| AGUCCUUUGGCGUAAUGGUAACGCGUUUCCCUCCUAAGGAGACGAUUGCGGGUUCGAGUCCCGUAUGGGGUG | -0.475 |
| ACUCCGUUGGCGUAAUGGUAACGCGUUUCCCUCCUAAGGAGAAGAUUGCGGGUUCGAGUCCCGUACGGAACG | -0.00588 |
| GCUCCGUUGGCGUAAUGGUAACGCGUCUCCCUCCUAAGGAGAAGAUUGCGGGUUCGAGUCCCGUAUGGGGCG | -0.02 |
| ACUCCGUUGGCGUAAUGGUAACGCGUCUCCCUCCUAAGGAGACGACUGCGGGUUCGAGUCCCGUACGGAACG | -0.0267 |
| GCUCCAUUGGCGUAAUGGUAACGCGUCUCCCUCCUAAGGAGACGACUGCGGGUUCGAGUCCCGUACGGAUCG | -0.0469 |
| GUUCCAUUGGCGUAAUGGUAACGCGUUUCCCUCCUAAGGAGAAGAUUGCGGGUUCGAGUCCCGUACGGAGUG | -0.206 |
| GUUCCGUUGGCGUAAUGGUAACGCGUCUCCCUCCUAAGGAGACGACUGCGGGUUCGAGUCCCGUAUGGGGCG | -0.166 |
| GCUCCAUUGGCGUAAUGGUAACGCGUUUCCCUCCUAAGGAGAAGACUGCGGGUUCGAGUCCCGUACGGAACG | -0.0332 |
| GUUCCAUUGGCGUAAUGGUAACGCGUUUCCCUCCUAAGGAGACGACUGCGGGUUCGAGUCCCGUACGGAAUG | -0.184 |
| AUUCCUUUGGCGUAAUGGUAACGCGUUUCCCUCCUAAGGAGAAGACUGCGGGUUCGAGUCCCGUACGGGGCG | -0.379 |
| AUUCCGUUGGCGUAAUGGUAACGCGUUUCCCUCCUAAGGAGACGACUGCGGGUUCGAGUCCCGUAAGGGGCG | -0.279 |
| AGUCCUUUGGCGUAAUGGUAACGCGUCUCCCUCCUAAGGAGACGACUGCGGGUUCGAGUCCCGUACGGAAUG | -0.307 |
| AUUCCGUUGGCGUAAUGGUAACGCGUCUCCCUCCUAAGGAGACGAUUGCGGGUUCGAGUCCCGUACGGAUUG | -0.116 |
| AUUCCGUUGGCGUAAUGGUAACGCGUUUCCCUCCUAAGGAGAAGACUGCGGGUUCGAGUCCCGUAAGGAGUG | -0.346 |
| GUUCCAUUGGCGUAAUGGUAACGCGUCUCCCUCCUAAGGAGACGACUGCGGGUUCGAGUCCCGUACGGAACG | -0.0714 |
| ACUCCAUUGGCGUAAUGGUAACGCGUUUCCCUCCUAAGGAGACGAUUGCGGGUUCGAGUCCCGUACGGAUUG | -0.153 |

| Variant | yeast fitness (ln) |
| --- | --- |
| GCUCCAUUGGCGUAAUGGUAACGCGUUUCCCUCCUAAGGAGACGACUGCGGGUUCGAGUCCCGUAUGGGUUG | -0.351 |
| AGUCCGUUGGCGUAAUGGUAACGCGUUUCCCUCCUAAGGAGAAGAUUGCGGGUUCGAGUCCCGUAUGGAGUG | -0.218 |
| GGUCCGUUGGCGUAAUGGUAACGCGUCUCCCUCCUAAGGAGACGAUUGCGGGUUCGAGUCCCGUAAGGGAUG | -0.302 |
| GGUCCAUUGGCGUAAUGGUAACGCGUCUCCCUCCUAAGGAGAAGACUGCGGGUUCGAGUCCCGUACGGGGUG | -0.181 |
| GCUCCGUUGGCGUAAUGGUAACGCGUCUCCCUCCUAAGGAGAAGACUGCGGGUUCGAGUCCCGUACGGGGUG | -0.0131 |
| GGUCCAUUGGCGUAAUGGUAACGCGUCUCCCUCCUAAGGAGACGAUUGCGGGUUCGAGUCCCGUAAGGAGCG | -0.169 |
| GUUCCUUUGGCGUAAUGGUAACGCGUCUCCCUCCUAAGGAGAAGAUUGCGGGUUCGAGUCCCGUACGGAACG | -0.0183 |
| GCUCCAUUGGCGUAAUGGUAACGCGUCUCCCUCCUAAGGAGACGAUUGCGGGUUCGAGUCCCGUAAGGAGUG | -0.108 |
| GCUCCGUUGGCGUAAUGGUAACGCGUCUCCCUCCUAAGGAGAAGACUGCGGGUUCGAGUCCCGUACGGGACG | -0.0379 |
| AGUCCGUUGGCGUAAUGGUAACGCGUUUCCCUCCUAAGGAGAAGAUUGCGGGUUCGAGUCCCGUACGGAGUG | -0.503 |
| ACUCCUUUGGCGUAAUGGUAACGCGUCUCCCUCCUAAGGAGAAGAUUGCGGGUUCGAGUCCCGUAUGGGUCG | -0.156 |
| ACUCCGUUGGCGUAAUGGUAACGCGUCUCCCUCCUAAGGAGACGACUGCGGGUUCGAGUCCCGUACGGAUUG | -0.278 |
| GCUCCAUUGGCGUAAUGGUAACGCGUUUCCCUCCUAAGGAGAAGAUUGCGGGUUCGAGUCCCGUACGGAGUG | -0.239 |
| AUUCCUUUGGCGUAAUGGUAACGCGUCUCCCUCCUAAGGAGAAGACUGCGGGUUCGAGUCCCGUAUGGGAUG | -0.312 |
| GUUCCUUUGGCGUAAUGGUAACGCGUUUCCCUCCUAAGGAGAAGACUGCGGGUUCGAGUCCCGUAUGGGAUG | -0.377 |
| AUUCCUUUGGCGUAAUGGUAACGCGUUUCCCUCCUAAGGAGACGAUUGCGGGUUCGAGUCCCGUACGGGAUG | -0.328 |
| GCUCCUUUGGCGUAAUGGUAACGCGUUUCCCUCCUAAGGAGACGAUUGCGGGUUCGAGUCCCGUAUGGAGUG | -0.225 |
| GUUCCUUUGGCGUAAUGGUAACGCGUUUCCCUCCUAAGGAGACGACUGCGGGUUCGAGUCCCGUAUGGGGCG | -0.528 |
